Experimental findings from ChEMBL document CHEMBL3576825, “Antineoplastic agents. 600. From the South Pacific Ocean to the silstatins” (J Nat Prod, 2015) are described below.

Series [1] can be described thus: Cytotoxicity against human BxPC3 cells after 48 hrs by sulforhodamine B assay. The format is functional. The following applies: BXPC-3, 48 h. Summed up:
(§1)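 NCI standard SRB protocol. Cells were seeded in 5% FBS/RPMI-1640 and incubated 24 h, then given serial dilutions of compound for 48 h. Plates were fixed with trichloroacetic acid, stained with sulforhodamine B and read by microplate reader. GI50, the concentration giving a 50% reduction in net protein increase, was calculated from optical density data.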

Series [2] deals with SF-268. Kind of series: Cytotoxicity against human SF268 cells after 48 hrs by sulforhodamine B assay. The class given is functional. The following applies: SF-268, 48 h. Summed up: as §1
A short description of series [3]: Cytotoxicity against human KM20L2 cells after 48 hrs by sulforhodamine B assay. The format is functional. The following applies: KM-20L2, 48 h. Summed up: as §1
The subject of series [4] is NCI-H460. Kind of series: Cytotoxicity against human NCI-H460 cells after 48 hrs by sulforhodamine B assay. The class given is functional. The following applies: NCI-H460, 48 h. Summed up:
as §1

The subject of series [5] is MCF7. The series can be described thus: Cytotoxicity against human MCF7 cells after 48 hrs by sulforhodamine B assay. The class given is functional. The note with it: MCF7, 48 h. Summed up:
as §1

Series [6] deals with DU-145. The series can be described thus: Cytotoxicity against human DU145 cells after 48 hrs by sulforhodamine B assay. The following applies: DU-145, 48 h. The format is functional. The method, boiled down:
as §1

Series [7] can be described thus: Cytotoxicity against human MCF10A cells after 48 hrs by sulforhodamine B assay. The format is cell-based, MCF-10A.
Series [8] is described as follows: Cytotoxicity against human CRL2221 cells after 48 hrs by sulforhodamine B assay. The format is cell-based.

Bounds are passed on as bounds.

With `CC(C)[C@@H]1NC(=O)[C@H](C)OC(=O)[C@@H](C(C)C)NC(=O)[C@@H](CC2CCCCC2)OC(=O)[C@H]([C@@H](C)O)NC(=O)[C@H](C)OC(=O)[C@@H](C(C)C)NC(=O)[C@@H](CC2CCCCC2)OC(=O)[C@H](C(C)C)NC(=O)[C@H](C)OC(=O)[C@@H](C(C)C)NC(=O)[C@@H](CC2CCCCC2)OC1=O`, the 50% growth inhibitory concentration (GI50) in series [1] was 24 nM; in series [2] it was 3.4 nM; in series [3], 3.4 nM; in series [4], 16 nM; in series [5], 2.4 nM; in series [6], 3.9 nM.
Take `CC(C)C[C@H]1OC(=O)[C@H](C(C)C)NC(=O)[C@H](C)OC(=O)[C@@H](C(C)C)NC(=O)[C@@H](CC(C)C)OC(=O)[C@H]([C@@H](C)O)NC(=O)[C@H](C)OC(=O)[C@@H](C(C)C)NC(=O)[C@@H](CC(C)C)OC(=O)[C@H](C(C)C)NC(=O)[C@H](C)OC(=O)[C@@H](C(C)C)NC1=O`: the GI50 in series [1] amounted to 3.5 nM; in series [2], 2.7 nM; in series [3], 2.9 nM; in series [4], 2.8 nM; in series [5], 1.9 nM; in series [6], 5.2 nM.
On to `CC(C)C[C@H]1OC(=O)[C@H](C(C)C)NC(=O)[C@H](C)OC(=O)[C@@H](C(C)C)NC(=O)[C@@H](CC2CCCCC2)OC(=O)[C@H]([C@@H](C)OC(=O)CCCN(C)C(=O)OCc2ccc(O[C@@H]3O[C@H](C(=O)O)[C@@H](O)[C@H](O)[C@H]3O)c([N+](=O)[O-])c2)NC(=O)[C@H](C)OC(=O)[C@@H](C(C)C)NC(=O)[C@@H](CC(C)C)OC(=O)[C@H](C(C)C)NC(=O)[C@H](C)OC(=O)[C@@H](C(C)C)NC1=O`, for which the GI50 in series [1] came to 120 nM; in series [2] it was 30 nM; in series [3], 24 nM; in series [4], 42 nM; in series [5], 18.6 nM; in series [6], 78.1 nM. For the same compound, the values for the GI50 at 48 h in series [7] and in series [8] were 150 nM and 30 nM, respectively.
Take `CC(C)C[C@H]1OC(=O)[C@H](Cc2ccc(OC(C)(C)C)cc2)NC(=O)[C@H](C)OC(=O)[C@@H](C(C)C)NC(=O)[C@@H](CC(C)C)OC(=O)[C@H](C(C)C)NC(=O)[C@H](C)OC(=O)[C@@H](C(C)C)NC(=O)[C@@H](CC(C)C)OC(=O)[C@H](C(C)C)NC(=O)[C@H](C)OC(=O)[C@@H](C(C)C)NC1=O`: the GI50 was found to be 24 nM in series [1]; 2 nM in series [2]; 3.8 nM in series [3]; 23 nM in series [4]; 3.3 nM in series [5]; 8.6 nM in series [6].
Consider `CC(C)C[C@H]1OC(=O)[C@H](C(C)C)NC(=O)[C@H](C)OC(=O)[C@@H](C(C)C)NC(=O)[C@@H](CC(C)C)OC(=O)[C@H](C(C)C)NC(=O)[C@H](C)OC(=O)[C@@H](C(C)C)NC(=O)[C@@H](CC(C)C)OC(=O)[C@H](C(C)C)NC(=O)[C@H](C)OC(=O)[C@@H](C(C)C)NC1=O`, for which the GI50 in series [1] turned out to be 0.69 nM; in series [2], 0.18 nM; in series [3], 0.14 nM; in series [4] it was 0.61 nM; in series [5] it was 0.095 nM; in series [6], 0.36 nM.
Regarding `CC(C)C[C@H]1OC(=O)[C@H](C(C)C)NC(=O)[C@H](C)OC(=O)[C@@H](C(C)C)NC(=O)[C@@H](CC(C)C)OC(=O)[C@H](C(C)C)NC(=O)[C@H](C)OC(=O)[C@@H](C(C)C)NC(=O)[C@@H](CC2CCCCC2)OC(=O)[C@H](Cc2ccc(OC(C)(C)C)cc2)NC(=O)[C@H](C)OC(=O)[C@@H](C(C)C)NC1=O`, the GI50 was 68 nM in series [1]; 46 nM in series [2]; 40 nM in series [3]; 91 nM in series [4]; 24 nM in series [5]; 30 nM in series [6].
As to `CC(C)[C@@H]1NC(=O)[C@H](C)OC(=O)[C@@H](C(C)C)NC(=O)[C@@H](CC2CCCCC2)OC(=O)[C@H](C(C)C)NC(=O)[C@H](C)OC(=O)[C@@H](C(C)C)NC(=O)[C@@H](CC2CCCCC2)OC(=O)[C@H](Cc2ccc(OC(C)(C)C)cc2)NC(=O)[C@H](C)OC(=O)[C@@H](C(C)C)NC(=O)[C@@H](CC2CCCCC2)OC1=O`, the GI50 in series [1], in series [2], in series [3], in series [4], in series [5] and in series [6] was greater than 717 nM each time.
In the case of `CC(C)C[C@H]1OC(=O)[C@H](Cc2ccc(O)cc2)NC(=O)[C@H](C)OC(=O)[C@@H](C(C)C)NC(=O)[C@@H](CC(C)C)OC(=O)[C@H](C(C)C)NC(=O)[C@H](C)OC(=O)[C@@H](C(C)C)NC(=O)[C@@H](CC(C)C)OC(=O)[C@H](C(C)C)NC(=O)[C@H](C)OC(=O)[C@@H](C(C)C)NC1=O`, the GI50 worked out at 4.1 nM in series [1]; 3.3 nM in series [2]; 0.9 nM in series [3]; 3 nM in series [4]; 1.3 nM in series [5]; 4.2 nM in series [6].
Take `CC[C@H](C)[C@H]1OC(=O)[C@H](C(C)C)NC(=O)[C@H](C)OC(=O)[C@@H](C(C)C)NC(=O)[C@@H]([C@@H](C)CC)OC(=O)[C@H](C(C)C)NC(=O)[C@H](C)OC(=O)[C@@H](C(C)C)NC(=O)[C@@H]([C@@H](C)CC)OC(=O)[C@H](C(C)C)NC(=O)[C@H](C)OC(=O)[C@@H](C(C)C)NC1=O` [BACILLISTATIN 1]: the GI50 was determined as 0.82 nM in series [1]; 0.39 nM in series [2]; 0.75 nM in series [3]; 1.2 nM in series [4]; 0.53 nM in series [5]; 1.3 nM in series [6].
With `CC(C)C[C@H]1OC(=O)[C@H](C(C)C)NC(=O)[C@H](C)OC(=O)[C@@H](C(C)C)NC(=O)[C@@H](CC2CCCCC2)OC(=O)[C@H]([C@@H](C)OC(C)(C)C)NC(=O)[C@H](C)OC(=O)[C@@H](C(C)C)NC(=O)[C@@H](CC(C)C)OC(=O)[C@H](C(C)C)NC(=O)[C@H](C)OC(=O)[C@@H](C(C)C)NC1=O`, the GI50 came out at 18 nM in series [1]; 3.2 nM in series [2]; 1.9 nM in series [3]; 7.2 nM in series [4]; 0.79 nM in series [5]; 5.6 nM in series [6].
As for `CC(C)C[C@H]1OC(=O)[C@H](C(C)C)NC(=O)[C@H](C)OC(=O)[C@@H](C(C)C)NC(=O)[C@@H](CC(C)C)OC(=O)[C@H](C(C)C)NC(=O)[C@H](C)OC(=O)[C@@H](C(C)C)NC(=O)[C@@H](CC2CCCCC2)OC(=O)[C@H](Cc2ccc(O)cc2)NC(=O)[C@H](C)OC(=O)[C@@H](C(C)C)NC1=O`, the GI50 stood at 4.8 nM in series [1]; 2.4 nM in series [2]; 1.7 nM in series [3]; 3.2 nM in series [4]; 0.88 nM in series [5]; 4.3 nM in series [6].
For `CC(C)[C@@H]1NC(=O)[C@H](C)OC(=O)[C@@H](C(C)C)NC(=O)[C@@H](CC2CCCCC2)OC(=O)[C@H]([C@@H](C)OC(C)(C)C)NC(=O)[C@H](C)OC(=O)[C@@H](C(C)C)NC(=O)[C@@H](CC2CCCCC2)OC(=O)[C@H](C(C)C)NC(=O)[C@H](C)OC(=O)[C@@H](C(C)C)NC(=O)[C@@H](CC2CCCCC2)OC1=O`, the 50% growth inhibitory concentration (GI50) in series [1] amounted to 135 nM; in series [2], 56.3 nM; in series [3] it was 60 nM; in series [4] it was 240 nM; in series [5] it was 56.3 nM; in series [6] it was 90 nM.
As to `CC(C)[C@@H]1NC(=O)[C@H](C)OC(=O)[C@@H](C(C)C)NC(=O)[C@@H](CC2CCCCC2)OC(=O)[C@H](C(C)C)NC(=O)[C@H](C)OC(=O)[C@@H](C(C)C)NC(=O)[C@@H](CC2CCCCC2)OC(=O)[C@H](C(C)C)NC(=O)[C@H](C)OC(=O)[C@@H](C(C)C)NC(=O)[C@@H](CC2CCCCC2)OC1=O`, the concentration for 50% growth inhibition (GI50) is 392 nM in series [1]; 63.6 nM in series [2]; 141 nM in series [3]; 314 nM in series [4]; 141 nM in series [5]; 173 nM in series [6].
`CC(C)C[C@H]1OC(=O)[C@H](C(C)C)NC(=O)[C@H](C)OC(=O)[C@@H](C(C)C)NC(=O)[C@@H](CC2CCCCC2)OC(=O)[C@H]([C@@H](C)O)NC(=O)[C@H](C)OC(=O)[C@@H](C(C)C)NC(=O)[C@@H](CC(C)C)OC(=O)[C@H](C(C)C)NC(=O)[C@H](C)OC(=O)[C@@H](C(C)C)NC1=O`: the GI50 in series [1] is 3.2 nM; in series [2], 2.6 nM; in series [3] it was 1.7 nM; in series [4] it was 3.3 nM; in series [5], 1.5 nM; in series [6] it was 2.5 nM. For the same compound, the GI50 at 48 h in series [7] and in series [8] was 3.35 nM throughout.
On to `CC(C)[C@@H]1NC(=O)[C@H](C)OC(=O)[C@@H](C(C)C)NC(=O)[C@@H](CC2CCCCC2)OC(=O)[C@H](C(C)C)NC(=O)[C@H](C)OC(=O)[C@@H](C(C)C)NC(=O)[C@@H](CC2CCCCC2)OC(=O)[C@H](Cc2ccc(O)cc2)NC(=O)[C@H](C)OC(=O)[C@@H](C(C)C)NC(=O)[C@@H](CC2CCCCC2)OC1=O`, for which the GI50 came to 396 nM in series [1]; 37.4 nM in series [2]; 67.3 nM in series [3]; 239 nM in series [4]; 89.7 nM in series [5]; 164 nM in series [6].
Regarding `CC[C@H](C)[C@H]1OC(=O)[C@H](C(C)C)NC(=O)[C@H](C)OC(=O)[C@@H](C(C)C)NC(=O)[C@@H]([C@@H](C)CC)OC(=O)[C@H](C(C)C)NC(=O)[C@H](C)OC(=O)[C@@H](C(C)C)NC(=O)[C@@H](CC(C)C)OC(=O)[C@H](C(C)C)NC(=O)[C@H](C)OC(=O)[C@@H](C(C)C)NC1=O`, the GI50 turned out to be 0.29 nM in series [1]; 1.6 nM in series [2]; 0.23 nM in series [3]; 0.39 nM in series [4]; 0.27 nM in series [5]; 0.75 nM in series [6].
